Assay outcomes from PubChem.
pCIP destab – lowers stability of the mouse p/CIP coactivator protein. Q05BA5. F442A p/CIP-EGFP cells, EGFP fluorescence, 16 h. decrease of EGFP signal, % at 10 µM. 0.01% of 290,000 active. AID 1984;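 active means EGFP signal decrease of at least 30% at 10 µM or well 3 SD below plate mean, unless failing retest; inactive means the rest, including hits failing retest or dose response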
Arrestin-AP2 inh – blocks beta-arrestin peptide binding to AP2 adaptin; 0.31% of 340,000 active; FITC-arrestin peptide / GST-AP2 beads, flow cytometry; AP2 beta2 appendage carries R879A mutation; inhibition, % at 10 µM; AID 504490;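 active means inhibition above a set limit, near 3 SD of compounds lacking own fluorescence, cut at about 54% in these data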
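Test system: GST-tagged AP2 beta2-adaptin appendage (R879A) on 4 µm glutathione beads; also added: fluorescein-tagged arrestin peptide at 50 nM final; timing: 12 min plus 1 h, RT; signal: flow cytometry, FL1 (488/535 nm); read-out: percent drop in bead-associated FITC signal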
JMJD2C inh – inhibitors of human GASC-1 (JMJD2C) demethylase | Q9H3R0 | GST-JMJD2C(1-420) H3K9me3 demethylation, DELFIA europium | inhibition, % at 2.35 µM | 0.069% of 330,000 active;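 active means more than half of a compound's replicate wells show inhibition beyond 50%, single wells judged on their own value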;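 further: signal counts dimethyl H3K9 product captured on neutravidin plate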
VLA-4 inh – inhibition in a human VLA-4 binding assay; VLA-4 expressing cells, ligand binding flow cytometry; 0.2% of 330,000 active; inhibition, % (about 7 µM as worked out from the volumes in the protocol); P13612; AID 2557; in the data active means inhibition above about 50%
VLA-4 allo CP – confirmation of allosteric modulators of human VLA-4 integrin; shares compounds with VLA-4 inh; U937 cells, HUTS-21 LIBS mAb binding, flow cytometry; LDV ligand present at threefold Kd; inhibition, % at 6.7 µM; 2% of 1,300 active; in the data active means inhibition above about 40%
Hits are given with their value; 0 = inactive; - = no result shown. An excerpt weighted towards active compounds, which were near 0.57% of everything screened.

SMILES	pCIP destab	Arrestin-AP2 inh	JMJD2C inh	VLA-4 inh	VLA-4 allo CP
N=C1C(=O)OCC1c1ccccc1NC(=O)Nc1ccccc1 (stereo not drawn)	0	0	0	0	-
COc1ccc(C2c3ccc4ccccc4c3Oc3ncn(CCCN(C)C)c(=N)c32)cc1 (stereo not drawn)	0	0	0	0	0
Cc1cc(/C=C(/C#N)C(=O)Nc2ccccc2)c(C)n1-c1cccnc1	0	0	0	94.5	0
COc1ccc2c(-c3ccc(OCCN4CCOCC4)cc3)c(-c3ccccc3OC)sc2c1	-	0	-	-	0
CC(C)CC(=O)Nc1ccc2c(c1)nc(CCN1CCCCC1)n2C	0	0	0	0	0
CCOC(=O)c1c(C)[nH]c(C(=O)COC(=O)C2(C)CC2(Cl)Cl)c1C (stereo not drawn)	0	0	0	0	0
CN(C(=O)c1ccc2c(c1)C(=O)N(CCC1=CCCCC1)C2=O)C1CCCCC1	0	0	0	0	-
O=C(Nc1ccc(S(=O)(=O)N2CCCC2)cc1)C1COc2ccccc2O1 (stereo not drawn)	0	0	0	0	-
COc1cc(CCCN2C(=O)C(=O)NC[C@@H]2CCCCN)cc(OC)c1OC	0	-	0	0	0
Cc1cc(C=O)c(C)n1-c1sc2c(c1C(=O)O)CCCC2	0	0	0	52.0	0
COc1ccc(-c2sc(Nc3cccc4ccccc34)n[n+]2C)c(C)c1C	-	0	-	-	-
COc1ccc(C(=O)NCC(O)CN2CCOCC2)cc1[N+](=O)[O-] (stereo not drawn)	0	0	0	0	-
COc1cccc(/C=N/Nc2nnc(C)n2N)c1O	0	0	0	0	-
CCOc1ccc(NC(=O)CN(C)C(=O)c2ccc(COc3ccccc3)o2)cc1OCC	-	0	0	53.6	0
CCOC(=O)C(C)Sc1nnc(NC(=O)c2ccc(C)c([N+](=O)[O-])c2)s1 (stereo not drawn)	0	0	0	0	-
CCOC(=O)c1c(C)[nH]c(C(=O)COC(=O)C2CC2)c1C	-	0	-	-	0
Cc1cccc(NC(=S)N2CCN(S(=O)(=O)c3ccccc3)CC2)c1	0	0	0	0	-
Cc1cccc(NC(=O)C2CCN(C(=O)c3ccc(Cl)cc3)CC2)n1	-	0	0	0	0
Cc1cccc(C)c1NS(=O)(=O)c1cc2c3c(c1)CCN3C(=O)CC2	-	0	0	0	-
CSc1cc(-c2ccco2)oc1C(=O)c1ccco1	-	0	0	0	-
COC(=O)c1c(-n2c(C)cc(C=O)c2C)sc2c1CCCC2	0	0	0	0	-
CCCC(=O)Nc1ccc(C(N)=O)cc1	0	0	0	0	-
Cc1noc(/C=C/N(C)C)c1S(=O)(=O)N1CCCC(C(=O)NCCC2=CCCCC2)C1 (stereo not drawn)	0	0	0	0	-
COc1ccccc1NC(=O)COC(=O)c1c[nH]c(=O)[nH]c1=O	0	0	0	0	-
COC(=O)c1sccc1NC(=O)Nc1ccccc1C	0	0	0	0	0
SMILES	pCIP destab	Arrestin-AP2 inh	JMJD2C inh	VLA-4 inh	VLA-4 allo CP
O=C(CCSc1ccc(Br)cc1)c1ccc(O)cc1	0	0	0	0	0
CCOC(=O)N1CCN(c2nc(C)c3c(n2)CC(C)CC3=O)CC1 (stereo not drawn)	0	0	0	52.7	0
O=c1c2[nH]c3ccc(F)cc3c2ncn1Cc1ccncc1	0	0	0	0	0
CCOc1ccc(S(=O)(=O)N2CCCC(C(=O)NCc3cccnc3)C2)cc1C (stereo not drawn)	0	0	0	0	-
Cc1ccc(C(=O)c2cc([N+](=O)[O-])ccc2N2CCOCC2)c(C)c1	0	0	0	0	49.6
O=c1c2[nH]c3ccc(F)cc3c2ncn1C1CCCCC1	0	0	0	96.0	0
CC(C)C(=O)Nc1ccc2c(c1)nc(CCN1CCCCC1)n2C	0	0	0	0	-
CCOC(=O)C1(C(F)(F)F)N=C(C(F)(F)F)Nc2ccccc21 (stereo not drawn)	0	0	0	56.3	0
COCCNC(=O)c1cccc(OC2CCN(Cc3ccc(C(=O)OC)cc3)CC2)c1	0	0	0	0	-
O=c1c2[nH]c3ccc(Br)cc3c2ncn1CCCn1ccnc1	0	0	0	0	0
COc1cc(C=O)ccc1OCc1cn(CC(=O)c2ccc(O)cc2)nn1	-	0	-	-	-
CCOC(=O)c1c(C)[nH]c(C(=O)COC(=O)c2ccccn2)c1C	0	0	0	0	0
Cc1sc2nc(CSc3ccccc3)nc(N3CCC(C(N)=O)CC3)c2c1C	0	0	0	0	-
CCO[C@@H]1OC(C(=O)Nc2ccccc2)=C[C@H](C)[C@H]1CCCO	-	0	0	0	0
COCCn1nnnc1C(c1ccc(OC)cc1OC)N1CCN(c2ccccc2F)CC1 (stereo not drawn)	0	0	0	99.2	0
Fc1ccccc1N1CCN(CCCNc2ccc3nncn3n2)CC1	0	0	0	0	-
COc1ccc(C(=O)O/N=C(\N)c2ccccn2)cc1	0	0	0	0	-
C/C(=N\NC(N)=O)c1ccc(Cl)s1	0	0	0	0	-
CC(=O)[C@@]1(O)CC[C@H]2[C@@H]3CCC4=CC(=O)CC[C@]4(C)[C@H]3[C@@H](O)C[C@@]21C	0	0	0	53.0	0
C=CCNc1ncnc2c1cnn2-c1cccc(C)c1	0	0	0	65.6	0
CNc1nc(C)nc(-n2nc(C)cc2C)n1	0	0	0	0	0
O=C(CNc1ccccc1)N/N=C/c1c(O)ccc2ccccc12	0	0	0	50.3	0
COc1ccc(S(=O)(=O)N2CCOCC2)cc1N(C)S(=O)(=O)c1ccc(C)cc1	0	0	0	0	-
Cc1c(C)c2c(OCC(=O)N[C@@H](Cc3ccccc3)C(=O)O)cc3c(c2oc1=O)CCC(C)(C)O3	0	0	0	64.3	0
O=C(Cc1ccccc1)Nc1cccc(N2C(=O)C=CC2=O)c1	0	0	0	60.2	0
SMILES	pCIP destab	Arrestin-AP2 inh	JMJD2C inh	VLA-4 inh	VLA-4 allo CP
CCN(CC)c1ccc(C(=C2C=CC(=[N+](CC)CC)C=C2)c2ccccc2)cc1	-	0	-	-	-
CCN(CC)CCC(c1ccc(N(C)C)cc1)c1c(O)cc(OC)cc1OC (stereo not drawn)	0	0	0	0	-
COc1cc2sc(-c3ccccc3OC)c(-c3ccc(OCCN4CCOCC4)cc3)c2cc1OC	-	0	-	-	0
COc1ccc(-c2csc(NC(=O)c3cccc(N4C(=O)CCC4=O)c3)n2)cc1C	0	0	0	0	-
COc1cc2c(cc1OC)C(c1cc(OC)c(OC)cc1[N+](=O)[O-])N(C(C)=O)CC2 (stereo not drawn)	0	0	0	0	0
CN1CCN(S(=O)(=O)c2ccc(Cl)c(C(F)(F)F)c2)CC1	-	0	-	-	-
Cn1c(N)c(C(=O)COC(=O)c2ccc(Cl)nc2)c(=O)n(C)c1=O	0	0	0	0	-
Cc1cn(-c2cc(C(=O)Nc3ccc(C)c(NC(=O)N4CCNC4=O)c3)cc(C(F)(F)F)c2)cn1	0	0	-	59.4	0
